Source: article PMC8792322 (European journal of medicinal chemistry, 2021)

Legend:
[1] = target: PI3Kβ (Homo sapiens, UniProt P42338); experiment: PI3Kβ lipid kinase inhibition, Adapta TR-FRET assay; format: biochemical; conditions: in comparison to ZSTK474
[2] = tested on: A375 melanoma, D54 glioblastoma and SET-2 leukemia tumor cell lines; experiment: CellTiter-Fluor cell viability assay; format: cell-based; conditions: Homo sapiens, 72 h, read-out: anti-proliferative activity IC50
Procedure, shortened: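 Human A375, D54 (DMEM or RPMI, 10% FBS) and SET-2 (20% FBS) cells at 37 °C, 5% CO2; 500–1,000 cells/well seeded and left 24 h, then test compound added at 0.1–20 μM final for 72 h. Read by CellTiter-Fluor fluorescence, with a reference PI3K inhibitor as positive control. Three experiments in duplicate wells; IC50 from curve fit, mean ± SEM.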

[3] = tested on: phosphorylation of ERK1/2 (T202/Y204); experiment: Western blot quantification of pERK1/2 in tumor-derived cell lines; format: cell-based; conditions: Homo sapiens, 0.5 h, read-out: inhibition of pERK phosphorylation
Procedure, shortened: (§1)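 A375 and D54 cells (DMEM, 10% FBS) and SET-2 cells (RPMI, 20% FBS) treated 30 min with 10 μM test compound. PDGF 50 ng/ml added for A375 and D54 only. Cells lysed 20 min on ice in RIPA with protease/phosphatase inhibitors, then SDS-PAGE/PVDF blots probed for pAKT S473, pERK1/2 T202/Y204, total AKT and total ERK1/2, with chemiluminescent detection. Background-subtracted phospho densities normalised to total protein, relative to control. Three experiments; mean ± SEM.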

[4] = tested on: phosphorylation of AKT (S473); experiment: Western blot quantification of pAKT in tumor-derived cell lines; format: cell-based; conditions: Homo sapiens, 0.5 h, read-out: inhibition of pAKT phosphorylation
Procedure, shortened: as §1

[5] = In vivo tissue levels and metabolic profile by LC-MS/MS; parameters: species or system mouse; conditions: mice, oral 325 mg/kg, approximately 4 h
Procedure, shortened: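 Mice (n=4 per compound) dosed orally at 325 mg/kg; blood, spleen and bone marrow taken about 4 h later. Tissue extracted by shaking or bead homogenisation and spun at 10,000 × g. Analysed by C18 UPLC (0.1% formic acid water/acetonitrile, 0.6 mL/min) with MRM LC-MS/MS. Internal-standard calibration used 1/X weighting over 0.02–160 ng/mL. Synthesized metabolite standards confirmed identities; levels given as ng/g.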

[6] = tested on: JAK2V617F MF mouse model; experiment: Therapy study in JAK2V617F myelofibrosis mouse model; format: in vivo; conditions: 325 mg/kg daily p.o., 4 days
Procedure, shortened: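 JAK2V617F fl/− × Mx1-Cre donor bone marrow mixed with WT C57BL/6 marrow (1:9, WT:mutant). Five million cells transplanted into lethally irradiated C57BL/6 females, with polyI:C given twice 2 weeks after transplant. Spleen volume by 7T MRI (2D multi-slice FLASH, TR/TE 600/8 ms, 40 slices of 0.4 mm) at days 0 and 4, summing pixel areas × slice thickness. Spleens weighed after 5 days of treatment. n=5 vehicle, n=4 treated; mean ± s.d.; Welch's t-test.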

[7] = tested on: phosphorylated ERK1/2 and AKT in spleens of JAK2V617F MF mice; experiment: pAKT and pERK1/2 in spleens of treated MF mice; format: in vivo, mouse; conditions: 325 mg/kg daily p.o., 5 days, vs vehicle
Procedure, shortened: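 JAK2V617F myelofibrosis mice received test compound orally for 5 days, and spleens were taken after sacrifice. For blots, tissue was homogenised in RIPA and 30 μg protein (by BCA) run by SDS-PAGE. Blots were probed for pERK1/2 and pAKT with β-actin as loading control, 2 animals per group. Flow cytometry: isolated cells stained intracellularly with APC anti-pERK1/2 (pT202/pY204) and anti-pAKT (pS473); mean fluorescence intensity reported.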

[8] = tested on: PI3Kα, PI3Kβ, PI3Kγ, PI3Kδ; conditions: compared to ZSTK474; cited from earlier work
[9] = target: PI3Kδ (Homo sapiens, UniProt O00329); experiment: PI3Kδ lipid kinase inhibition, Adapta TR-FRET assay; format: biochemical; conditions: in comparison to ZSTK474
[10] = target: PI3Kγ (Homo sapiens, UniProt P48736); experiment: PI3Kγ lipid kinase inhibition, Adapta TR-FRET assay; format: biochemical; conditions: in comparison to ZSTK474
[11] = tested on: PI3Kα, PI3Kβ, PI3Kγ, PI3Kδ; experiment: PI3K isoform inhibition, statements spanning several isoforms; format: biochemical, human; conditions: compared to 6b
Procedure, shortened: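 Purified human PI3Kα, β, γ and δ enzymes tested in a fluorescence-based Adapta TR-FRET lipid kinase assay, run as a contract service. Inhibitor range 0.1 nM – 10 μM. Data are the average of three experiments, each in duplicate, as mean ± SEM.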

Chain of PI3Kβ (P42338 whole entry): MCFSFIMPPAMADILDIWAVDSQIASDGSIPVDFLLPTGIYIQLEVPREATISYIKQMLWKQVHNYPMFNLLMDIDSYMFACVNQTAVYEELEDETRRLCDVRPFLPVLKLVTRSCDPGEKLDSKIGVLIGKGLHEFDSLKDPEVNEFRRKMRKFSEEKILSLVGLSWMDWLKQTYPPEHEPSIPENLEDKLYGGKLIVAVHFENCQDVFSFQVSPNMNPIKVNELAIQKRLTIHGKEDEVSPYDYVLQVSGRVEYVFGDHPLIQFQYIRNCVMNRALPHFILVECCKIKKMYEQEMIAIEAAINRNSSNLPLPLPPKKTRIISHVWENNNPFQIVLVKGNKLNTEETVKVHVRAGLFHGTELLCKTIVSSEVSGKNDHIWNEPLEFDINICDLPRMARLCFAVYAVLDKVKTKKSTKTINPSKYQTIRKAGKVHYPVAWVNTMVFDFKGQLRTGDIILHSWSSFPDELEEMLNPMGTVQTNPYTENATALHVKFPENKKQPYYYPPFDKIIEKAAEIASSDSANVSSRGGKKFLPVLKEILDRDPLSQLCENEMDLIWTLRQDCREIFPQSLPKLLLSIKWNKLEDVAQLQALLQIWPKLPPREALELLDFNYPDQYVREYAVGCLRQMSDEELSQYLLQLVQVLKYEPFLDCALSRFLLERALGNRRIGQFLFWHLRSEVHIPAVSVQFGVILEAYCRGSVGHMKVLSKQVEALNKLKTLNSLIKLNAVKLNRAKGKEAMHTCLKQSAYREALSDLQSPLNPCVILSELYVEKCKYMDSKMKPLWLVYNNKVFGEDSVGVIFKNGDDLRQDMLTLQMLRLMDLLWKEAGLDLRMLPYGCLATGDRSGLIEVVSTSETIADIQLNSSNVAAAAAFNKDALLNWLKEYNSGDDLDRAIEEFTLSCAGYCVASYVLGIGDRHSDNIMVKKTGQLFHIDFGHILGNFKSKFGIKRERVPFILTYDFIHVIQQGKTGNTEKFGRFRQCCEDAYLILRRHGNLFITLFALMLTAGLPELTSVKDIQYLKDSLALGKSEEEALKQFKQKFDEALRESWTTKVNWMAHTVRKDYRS
Chain of PI3Kβ (P27986 whole entry partner): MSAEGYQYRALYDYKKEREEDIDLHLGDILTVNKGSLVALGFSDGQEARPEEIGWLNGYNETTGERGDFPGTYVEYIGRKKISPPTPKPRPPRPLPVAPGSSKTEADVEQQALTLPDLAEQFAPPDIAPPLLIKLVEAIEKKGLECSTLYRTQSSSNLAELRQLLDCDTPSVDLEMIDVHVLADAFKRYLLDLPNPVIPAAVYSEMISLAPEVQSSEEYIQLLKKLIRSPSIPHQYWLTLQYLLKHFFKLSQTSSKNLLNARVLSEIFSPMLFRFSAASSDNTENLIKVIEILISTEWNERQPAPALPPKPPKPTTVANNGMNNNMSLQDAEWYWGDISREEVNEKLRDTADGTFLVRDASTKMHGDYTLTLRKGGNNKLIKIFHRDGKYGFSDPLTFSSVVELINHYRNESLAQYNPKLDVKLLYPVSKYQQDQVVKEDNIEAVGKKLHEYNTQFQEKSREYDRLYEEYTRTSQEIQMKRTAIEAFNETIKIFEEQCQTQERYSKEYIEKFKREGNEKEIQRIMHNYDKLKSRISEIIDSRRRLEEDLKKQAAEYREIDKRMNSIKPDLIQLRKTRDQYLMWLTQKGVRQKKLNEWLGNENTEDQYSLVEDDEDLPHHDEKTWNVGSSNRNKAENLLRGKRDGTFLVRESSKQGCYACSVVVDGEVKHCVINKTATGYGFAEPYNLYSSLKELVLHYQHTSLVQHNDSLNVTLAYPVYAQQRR
Chain of PI3Kδ (O00329 whole entry): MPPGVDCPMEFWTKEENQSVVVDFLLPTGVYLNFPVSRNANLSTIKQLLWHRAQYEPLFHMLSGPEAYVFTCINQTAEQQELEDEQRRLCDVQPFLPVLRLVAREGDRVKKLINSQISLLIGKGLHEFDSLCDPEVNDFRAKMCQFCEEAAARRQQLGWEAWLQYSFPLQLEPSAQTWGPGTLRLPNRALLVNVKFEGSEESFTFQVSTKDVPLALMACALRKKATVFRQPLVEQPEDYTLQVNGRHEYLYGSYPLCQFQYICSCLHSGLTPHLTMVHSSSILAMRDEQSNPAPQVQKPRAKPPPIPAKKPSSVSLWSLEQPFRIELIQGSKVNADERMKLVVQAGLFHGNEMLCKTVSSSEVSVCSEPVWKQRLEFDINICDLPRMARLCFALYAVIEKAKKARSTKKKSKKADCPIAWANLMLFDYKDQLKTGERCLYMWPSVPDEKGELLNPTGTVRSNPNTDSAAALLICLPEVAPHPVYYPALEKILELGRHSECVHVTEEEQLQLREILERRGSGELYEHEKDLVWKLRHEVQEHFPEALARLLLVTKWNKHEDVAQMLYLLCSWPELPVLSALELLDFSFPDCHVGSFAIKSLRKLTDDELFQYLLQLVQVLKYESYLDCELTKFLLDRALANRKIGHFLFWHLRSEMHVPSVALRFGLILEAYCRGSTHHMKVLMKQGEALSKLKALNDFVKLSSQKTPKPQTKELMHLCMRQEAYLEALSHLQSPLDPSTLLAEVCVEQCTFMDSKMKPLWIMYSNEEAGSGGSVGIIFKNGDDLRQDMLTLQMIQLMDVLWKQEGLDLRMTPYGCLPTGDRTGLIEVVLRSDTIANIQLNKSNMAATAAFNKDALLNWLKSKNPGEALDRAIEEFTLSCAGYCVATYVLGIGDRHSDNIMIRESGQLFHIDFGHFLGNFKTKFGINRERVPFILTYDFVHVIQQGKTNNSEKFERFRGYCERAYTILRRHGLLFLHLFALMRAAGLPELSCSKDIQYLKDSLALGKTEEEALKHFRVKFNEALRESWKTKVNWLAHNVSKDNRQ
Chain of PI3Kδ (P27986 whole entry partner): as the sequence (P27986 whole entry partner) above
Chain of PI3Kγ (P48736 whole entry, canonical isoform): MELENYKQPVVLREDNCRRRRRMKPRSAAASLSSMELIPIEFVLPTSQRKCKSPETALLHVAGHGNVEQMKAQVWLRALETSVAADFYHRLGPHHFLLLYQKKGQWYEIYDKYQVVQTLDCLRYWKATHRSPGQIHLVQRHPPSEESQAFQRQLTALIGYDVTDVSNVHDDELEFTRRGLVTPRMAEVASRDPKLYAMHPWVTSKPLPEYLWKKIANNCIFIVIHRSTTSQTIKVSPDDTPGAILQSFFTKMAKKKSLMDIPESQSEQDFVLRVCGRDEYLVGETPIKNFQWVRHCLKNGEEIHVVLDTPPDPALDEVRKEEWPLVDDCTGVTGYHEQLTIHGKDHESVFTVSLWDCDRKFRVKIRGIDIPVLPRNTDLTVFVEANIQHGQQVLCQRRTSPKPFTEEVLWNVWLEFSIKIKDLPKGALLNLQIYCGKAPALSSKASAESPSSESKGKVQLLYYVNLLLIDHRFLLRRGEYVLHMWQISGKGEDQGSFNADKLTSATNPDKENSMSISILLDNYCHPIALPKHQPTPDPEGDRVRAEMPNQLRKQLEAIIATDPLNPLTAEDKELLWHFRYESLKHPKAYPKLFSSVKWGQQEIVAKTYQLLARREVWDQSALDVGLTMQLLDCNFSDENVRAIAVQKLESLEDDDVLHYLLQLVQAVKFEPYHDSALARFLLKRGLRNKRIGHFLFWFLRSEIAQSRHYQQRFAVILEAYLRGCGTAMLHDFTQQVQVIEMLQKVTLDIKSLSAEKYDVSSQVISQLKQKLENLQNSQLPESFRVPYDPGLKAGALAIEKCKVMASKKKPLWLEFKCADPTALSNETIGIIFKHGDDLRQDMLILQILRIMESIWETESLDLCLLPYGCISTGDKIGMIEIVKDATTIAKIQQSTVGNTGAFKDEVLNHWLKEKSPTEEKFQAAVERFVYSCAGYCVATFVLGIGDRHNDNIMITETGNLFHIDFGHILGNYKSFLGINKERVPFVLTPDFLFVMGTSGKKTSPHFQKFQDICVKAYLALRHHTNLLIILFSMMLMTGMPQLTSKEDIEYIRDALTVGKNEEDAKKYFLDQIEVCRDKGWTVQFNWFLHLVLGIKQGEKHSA

**Q.** Which “fold decrease in PI3Kβ inhibition” value [1] does the source give for `COCCNc1nc(N2CCOCC2)nc(-n2c(C(F)F)nc3ccccc32)n1` [Compound 6c, 4-(2-(difluoromethyl)-1H-benzo[d]imidazol-1-yl)-N-(2-methoxyethyl)-6-morpholino-1,3,5-triazin-2-amine] here?
**A.** 14 fold

**Q.** For `O=C(NOCCOCCOCCOCCN(CCO)c1nc(N2CCOCC2)nc(-n2c(C(F)F)nc3ccccc32)n1)c1ccc(F)c(F)c1Nc1ccc(I)cc1F` [Compound 6s, N-((3-(4-(2-(difluoromethyl)-1H-benzo[d]imidazol-1-yl)-6-morpholino-1,3,5-triazin-2-yl)-1-hydroxy-6,9,12-trioxa-3-azatetradecan-14-yl)oxy)-3,4-difluoro-2-((2-fluoro-4-iodophenyl)amino)benzamide], which IC50 [2] is on record?
**A.** 7 to 9.9 µM

**Q.** And the inhibition at 10 µM [3]?
**A.** 87 to 96%

**Q.** What about the inhibition at 10 µM [4] of the same compound?
**A.** 55 to 71%

**Q.** And the “in vivo metabolites identified” value [5]?
**A.** MV5–46 (6o), which is then further metabolized to MV5–32 (6b) and MV4–187 (6a)

**Q.** What about the “spleen volume by MRI compared with vehicle” value [6] of the same compound?
**A.** significantly reduced

**Q.** What about the “phosphorylated ERK1/2 and AKT levels in spleen” value [7] of the same compound?
**A.** significantly reduced

**Q.** With `FC(F)c1nc2ccccc2n1-c1nc(N2CCNCC2)nc(N2CCOCC2)n1` [Compound 2a] as the compound, how does the “fold reduction in PI3Kα and PI3Kδ inhibition” value [8] read?
**A.** 36 fold

**Q.** What about the “fold reduction in PI3Kβ and PI3Kγ inhibition” value [8] of the same compound?
**A.** > 70 fold

**Q.** What does the source list for `OCCN(CCO)c1nc(N2CCOCC2)nc(-n2c(C(F)F)nc3ccccc32)n1` [Compound 6b, 2,2’-((4-(2-(difluoromethyl)-1H-benzo[d]imidazol-1-yl)-6-morpholino-1,3,5-triazin-2-yl)azanediyl)bis(ethan-1-ol)]?
**A.** fold decrease in PI3Kβ inhibition [1]: 5 fold; fold decrease in PI3Kδ inhibition [9]: 2.5 fold

**Q.** With `OCCNc1nc(N2CCOCC2)nc(-n2c(C(F)F)nc3ccccc32)n1` [Compound 6a, 2-((4-(2-(difluoromethyl)-1H-benzo[d]imidazol-1-yl)-6-morpholino-1,3,5-triazin-2-yl)amino)ethan-1-ol] as the compound, how does the “fold decrease in PI3Kβ inhibition” value [1] read?
**A.** 5 fold

**Q.** And the “fold lowered potency towards PI3Kγ” value [10]?
**A.** 2.5 fold

**Q.** And the “fold decrease in PI3Kδ inhibition” value [9]?
**A.** 2.5 fold

**Q.** What does the source list for `O=C(NOCCOCCOCCOCCNc1nc(N2CCOCC2)nc(-n2c(C(F)F)nc3ccccc32)n1)c1ccc(F)c(F)c1Nc1ccc(I)cc1F` [Compound 6r, N-(2-(2-(2-(2-((4-(2-(difluoromethyl)-1H-benzo[d]imidazol-1-yl)-6-morpholino-1,3,5-triazin-2-yl)amino)ethoxy)ethoxy)ethoxy)ethoxy)-3,4-difluoro-2-((2-fluoro-4-iodophenyl)amino)benzamide]?
**A.** IC50 [2]: 10.7 to 17.3 µM; inhibition at 10 µM [3]: 66 to 85%; inhibition at 10 µM [4]: 22 to 29%; in vivo metabolites identified [5]: MV-187 (6a) and PD0316684 and MV4–6; spleen volume by MRI compared with vehicle [6]: significantly reduced; phosphorylated ERK1/2 and AKT levels in spleen [7]: significantly reduced

**Q.** For `COCCN(CCO)c1nc(N2CCOCC2)nc(-n2c(C(F)F)nc3ccccc32)n1` [Compound 6d, 2-((4-(2-(difluoromethyl)-1H-benzo[d]imidazol-1-yl)-6-morpholino-1,3,5-triazin-2-yl)(2-methoxyethyl)amino)ethan-1-ol], which “fold lower potency towards PI3Kβ and PI3Kγ” value [11] is on record?
**A.** 2 fold
